# Screens deposited in PubChem by The Scripps Research Institute Molecular Screening Center.
# HCV NS3 hel inh: inhibitors of HCV NS3 helicase, primary screen, biochemical, Cy5 molecular beacon fluorescence. inhibition, % at 10.9 µM. NS3 helicase DNA unwinding. AID 1800, 2009. hit rate 0.56% among 290,000;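 active means inhibition above the mean of all tested compounds plus 3 SD, set per campaign, cut at about 35% in these data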;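 further: 0% = DMSO wells and 100% = thioflavine S control wells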
#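 Compound dosing – single dose, 10.9 µM nominal final, DMSO 0.8% final · System – NS3 helicase fragment of HCV · Buffer or medium – MOPS pH 6.5, MgCl2, DTT, Tween20, BSA · Signal – Cy5 beacon fluorescence read at start and 1 h · Also added – annealed dual-labelled DNA beacon duplex, ATP-started · Schedule – 1 h at 25 °C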
# GPR7 antagonist: GPR7 receptor antagonists, primary screen, cell-based, fluorescence, single concentration | Neuropeptides B/W receptor type 1 (Homo sapiens), P48145 | GPR7-expressing cells, fluorescence antagonist assay | hit rate 1.1% among 290,000 | inhibition, % at 4.4 µM | AID 1861, 2009; in the data active means inhibition above about 16%, passing the limit was not always enough;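 further: cells stimulated with the agonist NPW; 0% = agonist with vehicle and 100% = vehicle without agonist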
# Target sequence (P48145 whole entry, looked up): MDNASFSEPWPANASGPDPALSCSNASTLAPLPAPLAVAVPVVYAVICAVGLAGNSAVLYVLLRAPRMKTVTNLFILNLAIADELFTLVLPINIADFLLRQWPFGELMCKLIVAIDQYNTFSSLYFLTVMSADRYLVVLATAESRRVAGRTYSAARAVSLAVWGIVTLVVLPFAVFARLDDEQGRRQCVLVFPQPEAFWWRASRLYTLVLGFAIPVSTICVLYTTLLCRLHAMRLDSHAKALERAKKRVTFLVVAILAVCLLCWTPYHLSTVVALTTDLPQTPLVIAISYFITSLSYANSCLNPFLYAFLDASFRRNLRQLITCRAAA
# FID counter: compounds displacing fluorescent DNA intercalator, primary screen, artefact control for HCV NS3 helicase inhibitor project, biochemical, FID fluorescence. inhibition, % at 7.9 µM. DNA fluorescent intercalator displacement. hit rate 0.17% among 290,000; in the data active means inhibition above about 37%;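 further: 0% = vehicle and 100% = reference compound; higher means more ethidium bromide displaced from hairpin DNA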
# EBNA-1 inhibitor: EBNA-1 DNA-binding inhibitors, primary screen, biochemical, fluorescence polarization; inhibition, % at 14.8 µM; hit rate 0.34% among 300,000; AID 1950, 2009; in the data active means inhibition above about 28%
# ZTA DNA inh: ZTA (EBV) inhibition in EBNA-1 counter-screen. hit rate 0.15% among 320,000. inhibition, % at 11 µM. AID 2234. ZTA-DNA binding, fluorescence polarization. P03206; in the data active means inhibition above about 33%
# Target sequence (P03206 whole entry, looked up): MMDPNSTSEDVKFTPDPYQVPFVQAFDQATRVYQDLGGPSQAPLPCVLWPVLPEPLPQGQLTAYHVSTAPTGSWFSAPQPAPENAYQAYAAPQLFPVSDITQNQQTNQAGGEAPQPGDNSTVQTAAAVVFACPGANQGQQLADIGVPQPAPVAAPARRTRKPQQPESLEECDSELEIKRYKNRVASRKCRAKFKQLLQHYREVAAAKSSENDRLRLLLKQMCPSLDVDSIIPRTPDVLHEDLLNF
# Active calls of the source: *; nt = no result shown. In the library only some 2% were active in any assay of this set; here they are far more common.
SMILES,HCV NS3 hel inh,GPR7 antagonist,FID counter,EBNA-1 inhibitor,ZTA DNA inh
Cc1ccc(OCc2nnc(NC(=O)c3ccco3)s2)cc1,4.0,-2.6,-4.6,-5.9,17.7
CCOc1cccc2sc(N(CCCN(C)C)C(=O)c3ccc(S(=O)(=O)N(CC)Cc4ccccc4)cc3)nc12,-42.1,23.7,37.3*,4.8,-4.5
COC(=O)c1ccc(NC(=O)Nc2ccc(OC)cc2)cc1,-12.0,-2.6,-0.7,-9.3,-7.2
COc1cccc(CN(C)C(=O)c2ccc(NC(=O)CC3SC(N4CCCC4)=NC3=O)cc2)c1OC (stereo unspecified),nt,nt,nt,-1.7,-20.6
CN(C)c1ccc(NC(=O)N2CCOCC2)cc1,4.6,-16.1,3.3,49.8*,61.7*
CCn1c2ccccc2c2cc(NC(=O)C(C)OC(=O)c3ccc(NC(=O)CC#N)cc3)ccc21 (stereo unspecified),nt,nt,nt,nt,-7.7
CC1=Nc2ccccc2/C1=C\c1sc(Nc2ccc(C)cc2)nc1O,1.2,18.9*,1.0,4.2,0.7
COc1ccccc1C(=O)NCCC(=O)Nc1cccc(S(=O)(=O)N2CCCC2)c1,nt,nt,nt,nt,-5.4
COc1cc([C@@H]2c3cc4c(cc3[C@@H](O)[C@@H](CO)[C@@H]2CO)OCO4)cc(OC)c1O[Si](C)(C)C(C)(C)C,nt,nt,nt,-5.2,33.6*
C[C@@H]1CCC(=O)N(C[C@@H](C)CSc2ccccc2)CC1,1.8,2.7,-36.3,8.0,-15.4
S=c1sc2c(Cl)ncnc2n1-c1ccccc1,-2.4,74.5*,-4.1,nt,nt
COc1ccc(NC(=O)CCN2CCC(C)CC2)cc1,1.6,-10.2,0.1,-20.2,-11.1
C1=C(c2ccc(-c3ccccc3)cc2)Nc2ncnn2C1c1ccco1 (stereo unspecified),6.9,25.6*,-9.0,nt,nt
Cc1cc(C)cc(N2CC(O)=C(c3nc4ccccc4c(=O)[nH]3)C2=N)c1,6.2,6.5,-3.2,0.2,2.2
Clc1ccc(C[n+]2cc(-c3ccccc3)n3c2CCCCC3)c(Cl)c1,-0.6,28.9*,12.7,-4.8,-12.4
O=C(Nc1ccc(C2=NCCN2)cc1)c1ccc(C(=O)Nc2ccc(C3=NCCN3)cc2)c([N+](=O)[O-])c1,-46.9,-6.8,70.4*,-6.0,-19.3
CC(C)N1CCC(N2CCN(Cc3ccc(-c4ccccc4Cl)o3)CC2CCO)CC1 (stereo unspecified),-45.2,9.1,53.0*,-15.0,-4.9
O=C(NCCCO)Nc1ccc2nc(-c3ccco3)c(-c3ccco3)nc2c1,32.7,1.8,-20.8,1.1,58.0*
COc1ccc(Br)cc1CNc1ccc2[nH]c(=O)[nH]c2c1,2.2,-5.9,-1.5,-14.0,-0.9
Cn1cccc1/C=C1\SC(=Nc2ccc(O)cc2)NC1=O,2.9,20.8*,-9.6,-7.7,-12.8
O=C(CN1C(=O)NC2(CCCC2)C1=O)N1CCN(S(=O)(=O)c2ccc(Cl)c(C(F)(F)F)c2)CC1,nt,nt,nt,-2.2,5.7
CCn1c(COC(=O)CNC(=O)c2ccccc2F)nc2cc(S(=O)(=O)N(C)C)ccc21,nt,nt,nt,5.6,1.3
O=C(O)Cc1ccc(NC(=O)c2ccc(NC(=O)C3CC3)cc2)cc1,13.1,-14.6,-9.7,0.2,-2.7
Oc1ccc(Cl)cc1Cc1cc(Cl)ccc1O,6.8,35.4*,2.6,-8.1,-15.5
COc1cc(/C=C2\SC(=S)N(NS(=O)(=O)c3ccccc3)C2=O)cc(OC)c1OC,24.4,-15.6,-28.0,-1.3,8.3
SMILES,HCV NS3 hel inh,GPR7 antagonist,FID counter,EBNA-1 inhibitor,ZTA DNA inh
COc1cccc(/C=C/c2ccc3cccc(O)c3n2)c1OC,19.9,2.2,-26.3,2.1,3.3
COc1ccc(CCC(=O)NCCS(=O)(=O)N2CCN(c3ccc(F)cc3)CC2)cc1,nt,nt,nt,2.4,2.0
Cc1cc(Nc2ccc3c(c2)OCCO3)n2ncnc2n1,2.9,17.4*,-0.5,-0.5,15.7
COc1ccc(F)cc1S(=O)(=O)NCC(c1ccco1)N1CCc2ccccc2C1 (stereo unspecified),nt,nt,nt,3.7,6.4
COC(=O)CNC(=O)Cn1c(=O)n(Cc2ccc(F)cc2)c(=O)c2sccc21,-0.1,13.3,-4.0,6.4,11.6
Cc1ccc(S(=O)(=O)N2CCOCC2)cc1NC(=O)COC(=O)CCC(=O)c1cccs1,1.2,18.8*,-18.9,0.7,12.3
COc1ccc(-c2cn(-c3ccc(OC)cc3)c3[n+]2-c2ccccc2CC3)cc1,-24.8,24.4*,7.5,-0.6,2.4
CSCCC(NC(=O)COc1ccccc1)C(=O)N1CC(C)OC(C)C1 (stereo unspecified),nt,nt,nt,nt,-1.0
Cc1ccc2oc(=O)c3cc(C(=O)NCCCN4CCCC(C)C4)sc3c2c1 (stereo unspecified),-15.3,3.2,39.1*,8.9,-4.6
CS(=O)(=O)NNC(=O)Cn1nnc(-c2ccc(OCc3ccccc3Cl)cc2)n1,nt,nt,nt,-8.2,-22.6
C[C@H]1CN=C(N(C)C)N1CCc1ccc(F)cc1,nt,nt,nt,0.8,4.7
CCOc1cccc2sc(N(CCCN(C)C)C(=O)c3ccc(S(=O)(=O)N(C)Cc4ccccc4)cc3)nc12,-39.4,14.7,39.1*,9.4,-15.8
CCOc1ccc(NS(=O)(=O)c2ccc(C(=O)NNC(=O)c3ccccc3O)cc2)cc1,nt,nt,nt,-14.6,-7.1
C#CCOCCOCCOCCNc1nc(N2CCN(C(=O)[C@H]([C@@H](C)CC)n3cc([C@@H](N)CC(C)C)nn3)CC2)nc(N2CCN(C(=O)[C@H](Cc3cc4ccccc4[nH]3)n3cc([C@@H](N)Cc4ccc(O)cc4)nn3)CC2)n1,-67.6,13.2,44.0*,5.0,4.1
Cc1cc(C(=O)N2CCN(C/C=C/c3ccccc3)CC2)cs1,-10.6,19.8*,-23.6,1.2,-1.4
Cc1nn(-c2ccccc2)c(C)c1NC(=O)COC(=O)CC(C)c1ccccc1 (stereo unspecified),nt,nt,nt,-3.2,-1.8
CN(C)CCCN(Cc1cc2cc3c(cc2[nH]c1=O)OCO3)C(=S)Nc1ccccc1,2.8,-3.4,47.4*,2.3,0.0
COc1ccc(Nc2nc(-c3cccs3)nc3ccccc23)c(OC)c1,-17.0,-0.2,5.1,-9.7,-2.3
